The source made the active and inactive calls.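 The calls were made as follows, unless noted: active = fluorescence slope after compound addition differing from the mean of all tested samples at 99.7% confidence, mostly higher but some lower; inactive = the rest.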
Legend:
[1] = inhibitors of TNFa-induced NFkB p65 translocation, primary screen, imaging, HUVEC, MLSMR starter and 10KST1 sets (AID 438;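 active = inhibition above 20% together with a positive visual image hit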;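 also: compound added about 3h40 before a 20 min TNFalpha stimulation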;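 as to inhibition: signal is the nuclear over cytoplasmic p65 intensity ratio per well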); details: HUVEC TNFa-induced p65 nuclear translocation; cell count: measured here: nuclei count (cytotoxicity indicator), at 2.08 µM; inhibition: at 2 µM, stronger effect = higher value, 0% TNFa-plus-vehicle, 100% no-TNFa wells
[2] = inhibitors of E-selectin induction by TNFa, primary screen, imaging, HUVEC, immunofluorescence, MLSMR starter and 10KST1 sets (AID 487;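 active = visually confirmed hit in the image check and inhibition above 20%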;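 as to inhibition: signal is fraction of cell area covered by stained E-selectin grains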;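 as to nuclei count: 100% = median nuclei count of all wells on the same plate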); details: HUVEC TNFalpha-induced E-selectin immunofluorescence imaging, at 2 µM; inhibition: stronger effect = higher value; nuclei count: measured here: cell number, toxicity
[3] = DUSP6 inhibitors restoring Erk phosphorylation by chemical complementation, primary imaging in DUSP6-transfected HeLa (AID 609;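 active = compounds giving at least 50% inhibition in the cell-based MKP-3 phosphatase rescue imaging test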;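 as to inhibition: phospho-Erk level distribution per well compared with pooled transfected vehicle control wells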); details: HeLa MKP-3 transfected, phospho-Erk imaging KS statistic, at 10 µM, cells stimulated with TPA for 15 min
[4] = target: Dual specificity protein phosphatase 6 (Homo sapiens) (UniProt Q16828); assay: as above; details: HeLa MKP-3 transfected, phospho-Erk imaging KS statistic; at 10 µM; stronger effect = higher value; cells stimulated with TPA for 15 min
[5] = target: Voltage-gated potassium channel subunit beta-2 (Rattus norvegicus) (UniProt P62483); assay: KvBeta enzyme negative modulators, primary screen, biochemical, NADPH fluorescence (AID 622;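 active = fluorescence slope higher than the sample average by over 3 SD, cut at about -0.22 in these data, passing the limit was not always enough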;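 also: slope of raw intensity against log time taken from 70 to 1610 s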); details: recombinant KvBeta, 4-cyanobenzaldehyde reduction, at 10 µM, stronger effect = higher value
[6] = target: Voltage-gated potassium channel subunit beta-2 (Rattus norvegicus) (UniProt P62483); assay: KvBeta positive modulators, primary screen, biochemical, NADPH fluorescence (AID 623;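 active = NADPH fluorescence slope more negative than the mean of all samples by about 3 SD, 99.7% confidence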;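 also: fluorescence intensity change per second fitted from 20 to 320 s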); details: Recombinant KvBeta, NADPH fluorescence decrease slope, 10 min; at 10 µM; stronger effect = lower value
[7] = target: Muscarinic acetylcholine receptor M4 (Homo sapiens) (UniProt P08173); assay: compounds altering M4/GIRK thallium flux, either direction, primary screen, M4 allosteric agonist project, cell-based, HEK293 M4/GIRK, BTC-AM (AID 625); details: at 10 µM, actives lie on both sides;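 also: thallium influx through GIRK channels coupled to M4 in HEK293 cells with BTC-AM dye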
Procedure, shortened: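 assay system = HEK293 cells with M4 receptor and GIRK channels | medium = pH 7.3 thallium assay buffer | doses = 10 µM final, single point | timing = cells overnight at 37 °C, BTC-AM loading 1 h, reads 2 min total | signal = BTC-AM fluorescence, 1 Hz kinetic reads | read-out = post-addition slope, 15–24 s, of baseline-normalized fluorescence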

[8] = inhibitors of larval lipid processing in zebrafish, primary screen, whole organism, PED6 fluorescence, gall bladder and intestine (AID 686;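 active = a full or partial loss of lipid-probe fluorescence in the fish gall bladder, intestine or both, judged by eye; inactive = no fluorescence loss, or compound toxic to the fish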;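 also: larvae 5 to 7 days old with five fish per well; signal comes from phospholipase A2 cleavage of quenched PED6 carried via bile; overnight exposure to compound and PED6 before scoring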); details: Zebrafish larvae PED6 lipid processing, fluorescence scoring; screened at 20 µM (by protocol)
Procedure, shortened: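 Also added: quenched phospholipase substrate PED6, 100 nM final, ingested by larvae; System: zebrafish larvae, 5-7 d; Quantity: 5 larvae per well; Compound: 20 µM single dose; Schedule: overnight compound and PED6 incubation; Read-out: visual per-well fluorescence inhibition score; Measured by: By-eye fluorescence microscopy; Medium: E3.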

[9] = inhibitors of Chlamydomonas gravitaxis, primary screen, whole organism, Chlamydomonas reinhardtii, WT vs cilia-less mutant, absorbance, 96-well (AID 463189;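 active = inhibition at or above 50% relative to wild type and mutant plate controls; inactive = inhibition below 50%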;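 also: 0% = wild type cc124 cells in DMSO and 100% = ciliumless bld1 mutant cells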); details: OD600 absorbance, 2 days, at 10 µM, stronger effect = higher value
[10] = measured here: cell density z-score
[11] = measured here: nuclear c-Myc green intensity z-score
[12] = measured here: nuclear pErk red intensity z-score, stronger effect = higher value

Sequence of Voltage-gated potassium channel subunit beta-2 (Rattus norvegicus) (P62483 whole entry, looked up): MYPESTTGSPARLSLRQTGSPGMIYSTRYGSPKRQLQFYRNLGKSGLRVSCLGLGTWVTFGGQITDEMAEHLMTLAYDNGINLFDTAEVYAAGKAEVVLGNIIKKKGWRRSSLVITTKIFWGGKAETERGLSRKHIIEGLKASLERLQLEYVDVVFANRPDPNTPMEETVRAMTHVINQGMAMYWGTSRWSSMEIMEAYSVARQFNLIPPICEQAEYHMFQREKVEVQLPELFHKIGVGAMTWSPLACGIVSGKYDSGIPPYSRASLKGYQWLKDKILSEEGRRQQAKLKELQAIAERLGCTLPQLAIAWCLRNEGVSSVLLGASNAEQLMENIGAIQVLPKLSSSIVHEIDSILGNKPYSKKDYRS
Sequence of Muscarinic acetylcholine receptor M4 (Homo sapiens) (P08173 whole entry, looked up): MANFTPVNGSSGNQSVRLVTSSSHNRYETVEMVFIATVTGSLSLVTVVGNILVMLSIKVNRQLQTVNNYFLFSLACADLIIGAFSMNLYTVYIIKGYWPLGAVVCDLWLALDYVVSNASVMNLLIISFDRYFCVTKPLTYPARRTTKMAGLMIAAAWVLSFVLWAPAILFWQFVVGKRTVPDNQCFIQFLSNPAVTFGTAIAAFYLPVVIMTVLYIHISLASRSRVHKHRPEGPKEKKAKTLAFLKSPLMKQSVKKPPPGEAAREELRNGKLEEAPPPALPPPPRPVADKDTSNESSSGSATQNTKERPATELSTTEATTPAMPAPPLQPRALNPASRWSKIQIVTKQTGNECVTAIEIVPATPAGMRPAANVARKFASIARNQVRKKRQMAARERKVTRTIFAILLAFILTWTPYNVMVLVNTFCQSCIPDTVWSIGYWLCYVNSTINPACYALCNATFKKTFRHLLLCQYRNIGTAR
Sequence of Dual specificity protein phosphatase 6 (Homo sapiens) (Q16828 whole entry, looked up): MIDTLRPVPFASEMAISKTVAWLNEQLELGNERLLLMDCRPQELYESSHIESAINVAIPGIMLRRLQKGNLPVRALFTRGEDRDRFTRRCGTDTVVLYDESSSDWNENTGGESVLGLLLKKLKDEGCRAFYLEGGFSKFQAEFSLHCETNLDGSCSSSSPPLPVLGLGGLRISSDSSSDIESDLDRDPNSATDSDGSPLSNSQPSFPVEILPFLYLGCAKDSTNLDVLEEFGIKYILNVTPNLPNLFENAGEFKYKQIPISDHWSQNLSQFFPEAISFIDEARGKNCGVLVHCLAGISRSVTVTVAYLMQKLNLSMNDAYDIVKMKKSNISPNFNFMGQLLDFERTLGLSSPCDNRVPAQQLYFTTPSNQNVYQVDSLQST

Row | Compound | cell count [1] | inhibition [1] | inhibition [2] | nuclei count [2] | z-score [3, 10] | z-score [3, 11] | z-score [3, 12] | inhibition [4] | fluorescence slope [5] | NADPH fluorescence slope [6] | fluorescence slope [7] | outcome [8] | inhibition [9]
1 | COCCCn1c2nc3ccccc3nc2c2c(=O)n(-c3ccccc3OC)c(C)nc21 | 671 | -8.6% (inactive) | -13.5% (inactive) | 185% | 0.714 | -0.748 | 0.0802 | 9.07% (inactive) | -0.442 (inactive) | -3.7e-05 (inactive) | 0.0072 (inactive) | inactive | 4.04% (inactive)
2 | Cc1ccc(Cn2ncc3c(N4CCN(Cc5ccc(Cl)cc5)CC4)ncnc32)cc1 | 549 | 22.5% (active) | -21.2% (inactive) | 134% | -0.467 | 0.343 | 1.03 | 5.95% (inactive) | -0.368 (inactive) | -6.6e-05 (inactive) | 0.00938 (inactive) | inactive | 60.8% (active)
3 | Cc1ccc(C(=O)/C=C/Nc2ccccn2)cc1 | 361 | -5.9% (inactive) | -98.9% (inactive) | 104% | 0.761 | 0.782 | -1.14 | 15.4% (inactive) | -0.455 (inactive) | -3.3e-05 (inactive) | 0.00424 (inactive) | inactive | 35.5% (inactive)
4 | CCN(CC)CCCN1C(=O)C(=O)/C(=C(/O)c2ccc3c(c2)CC(C)O3)C1c1cccnc1 (stereo unspecified) | 574 | -10.8% (inactive) | 68% (inactive) | 83.2% | -1.33 | 0.323 | 0.536 | 6.04% (inactive) | -0.502 (inactive) | -2.4e-05 (inactive) | 0.00627 (inactive) | inactive | 13.2% (inactive)
5 | Cc1ccc(S(=O)(=O)NC(=O)Nc2ncc3c(n2)CC(c2ccco2)CC3=O)cc1 (stereo unspecified) | 662 | -3.8% (inactive) | 45.8% (inactive) | 89.6% | 1.23 | -1.12 | -0.985 | 22.1% (inactive) | -0.51 (inactive) | -2.8e-05 (inactive) | 0.00507 (inactive) | inactive | -13.7% (inactive)
6 | COc1ccc(/C(O)=C2\C(=O)C(=O)N(Cc3ccco3)C2c2cc(OC)ccc2OC)cc1 (stereo unspecified) | 613 | -13.1% (inactive) | -6% (inactive) | 161% | 0.378 | -0.392 | -0.39 | 5.42% (inactive) | -0.452 (inactive) | -1.6e-05 (inactive) | 0.00573 (inactive) | inactive | -2.62% (inactive)
7 | CCOC(=O)CNS(=O)(=O)c1cc(-c2n[nH]c(=O)c3ccccc23)ccc1C | 550 | -12.6% (inactive) | -67% (inactive) | 151% | 2.42 | 0.186 | 0.634 | 20.2% (inactive) | -0.47 (inactive) | -0.000102 (inactive) | 0.00467 (inactive) | inactive | 2.8% (inactive)

Reference: PubChem BioAssay
